Laboratory results as given in ChEMBL document CHEMBL1795201, “Substituted N-aryl-6-pyrimidinones: a new class of potent, selective, and orally active p38 MAP kinase inhibitors” (Bioorg Med Chem Lett, 2011).
Converted amounts (≈) assume the structure as drawn.

Tests used:
[1] = Oral bioavailability in rat at 0.2 mg/kg; format: ADME, organism-based; conditions: in vivo
[2] = Volume of distribution at steady state in rat at 0.2 mg/kg, iv; format: ADME, organism-based; design: dose 0.2 mg/kg, route intravenous; conditions: in vivo, read-out: Vdss
[3] = Oral bioavailability in dog at 1 mg/kg; format: ADME, organism-based, Canis lupus familiaris; conditions: in vivo
[4] = Clearance in rat at 0.2 mg/kg, iv; format: ADME, organism-based; design: dose 0.2 mg/kg, route intravenous; conditions: in vivo
[5] = Oral bioavailability in rat at 5 mg/kg administered as suspension; format: ADME, organism-based; conditions: in vivo
How it was run: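 Rats dosed orally at 5 mpk with compound given as a suspension; bioavailability reported as oral BA (suspension).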

[6] = Metabolic stability in human liver microsomes at 2 uM after 45 mins by LC-MS analysis in presence of NADPH; format: ADME, Microsome; conditions: read-out: Stability
How it was run: (§1)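 Test compound at 2 μM incubated with liver microsomes (human or rat), NADPH and buffer at 37 °C for 45 min; samples processed by precipitation, then LC-MS measured percent parent compound remaining.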

[7] = Half life in rat at 0.2 mg/kg, iv; format: ADME, organism-based; design: dose 0.2 mg/kg, route intravenous; conditions: in vivo
[8] = Metabolic stability in rat liver microsomes at 2 uM after 45 mins by LC-MS analysis in presence of NADPH; format: ADME, Microsome; conditions: read-out: Stability; how it was run: as §1
[9] = Lipophilicity, log P of the compound; format: physicochemical; conditions: octanol/water
[10] = Aqueous solubility of the compound in crystalline form at pH 6.5; format: physicochemical; conditions: aqueous medium
How it was run: (§2)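 Aqueous solubility measured at pH 6.5, expressed in µg/mL.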

[11] = Volume of distribution at steady state in dog at 1 mg/kg, iv; format: ADME, organism-based, Canis lupus familiaris; design: dose 1 mg/kg, route intravenous; conditions: in vivo, read-out: Vdss
[12] = Clearance in dog at 1 mg/kg, iv; format: ADME, organism-based, Canis lupus familiaris; design: dose 1 mg/kg, route intravenous; conditions: in vivo
[13] = Apparent permeability in human Caco2 cells; format: ADME, cell-based; conditions: Caco-2
[14] = Half life in dog at 1 mg/kg, iv; format: ADME, organism-based, Canis lupus familiaris; design: dose 1 mg/kg, route intravenous; conditions: in vivo
[15] = Aqueous solubility of the compound in amorphous form at pH 6.5; format: physicochemical; how it was run: as §2
[16] = aqueous medium, read-out: solubility

Row | remaining at 0.75 h, 2 µM [6] | remaining at 0.75 h, 2 µM [8] | solubility [15, 16] | SMILES | also measured
1 | 99% | 97% | 51 µg/mL (≈ 113 µM) | Cc1ccc(C(=O)NCCO)cc1-n1cnc(OCc2ccc(F)cc2F)c(Cl)c1=O | bioavailability [1]: 99%; Vd [2]: 1.32 L/kg; bioavailability [3]: 67%; clearance [4]: 3.19 mL/min/kg; bioavailability [5]: 99%; half-life [7]: 6.5 h; logP [9]: 1.65; solubility [10]: 23 µg/mL (≈ 51.1 µM); Vd [11]: 0.986 L/kg; clearance [12]: 1.59 mL/min/kg; Papp [13]: 7.99 ×10⁻⁶ cm/s; half-life [14]: 8.7 h
2 | 100% | 100% | 14 µg/mL (≈ 30.2 µM) | Cc1ccc(C(=O)NCC(N)=O)cc1-n1cnc(OCc2ccc(F)cc2F)c(Cl)c1=O | –
3 | 97% | 100% | 163 µg/mL (≈ 340 µM) | Cc1ccc(C(=O)NC[C@@H](O)CO)cc1-n1cnc(OCc2ccc(F)cc2F)c(Cl)c1=O | –
4 | 96% | 85% | 94 µg/mL (≈ 197 µM) | Cc1ccc(C(=O)NC[C@H](C)CO)cc1-n1cnc(OCc2ccc(F)cc2F)c(Cl)c1=O | –
5 | 77% | 72% | 147 µg/mL (≈ 308 µM) | Cc1ccc(C(=O)N[C@H](C)C(N)=O)cc1-n1cnc(OCc2ccc(F)cc2F)c(Cl)c1=O | –
6 | 84% | 99% | 28 µg/mL (≈ 65.2 µM) | Cc1ccc(C(=O)NCCO)cc1-n1cnc(OCc2ccc(F)cc2F)c(C)c1=O | –
7 | 76% | 92% | 20 µg/mL (≈ 45.1 µM) | CCc1c(OCc2ccc(F)cc2F)ncn(-c2cc(C(=O)NCCO)ccc2C)c1=O | –
8 | – | – | – | Cc1ccc(C(=O)NCCO)cc1-n1cnc(OCc2ccc(F)cc2F)c(Br)c1=O | solubility ([15]; buffer): Insoluble
9 | – | – | – | CNC(=O)c1ccc(C)c(-n2c(C)cc(OCc3ccc(F)cc3F)c(Br)c2=O)c1 [PH-797804] | bioavailability [5]: 9.3%; logP [9]: 3.35; solubility [10]: 10 µg/mL (≈ 21 µM); Papp [13]: 15.9 ×10⁻⁶ cm/s
